From ChEMBL document CHEMBL1142069, “Caspofungin in combination with amphotericin B against Candida parapsilosis” (Antimicrob Agents Chemother, 2007)
≈ marks a conversion by molar mass, not a printed value. Calls of active or inactive are those of the source. No cut-off for these calls is given here.

Experiments:
Assay type in all cases: functional, organism-based
Candida parapsilosis [1] = assay: Growth inhibition of Candida parapsilosis after 24 hrs by broth dilution assay; conditions: Lodderomyces parapsilosis
In short: (§1)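 CLSI-derived checkerboard broth microdilution in RPMI 1640 with 0.165 M MOPS, pH 7.0. Final ranges were AMB 0.03–2.0 µg/ml and CAS 0.03–64 µg/ml, alone or combined. Inoculum 1.0 x 10^3 to 5.0 x 10^3 CFU/ml (2x), 35°C in air. OD490 read at 24 and 48 h; IC50/IC90 taken as 50%/90% turbidity reduction versus control. Quintuplicate.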

Candida parapsilosis [2] = assay: Antifungal activity against Candida parapsilosis at 0.5 ug/ml after 24 hrs
In short: (§2)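 Time-kill with C. parapsilosis strain no. 3. A 0.5 McFarland suspension was diluted 1:10 into MOPS-buffered RPMI 1640 with drug alone or combined, shaken at 35°C. Samples were taken at 0, 2, 6 and 24 h, serially diluted 10-fold and plated on Sabouraud dextrose agar. CFU counted after 48 h at 35°C; detection limit 20 CFU/ml. Triplicate.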

Candida parapsilosis [3] = assay: Growth inhibition of Candida parapsilosis after 48 hrs by broth dilution assay; conditions: Lodderomyces parapsilosis; in short: as §1
Candida parapsilosis [4] = assay: Antifungal activity against Candida parapsilosis at 4 ug/ml after 24 hrs; in short: as §2
Candida parapsilosis [5] = assay: Fungistatic effect on Candida parapsilosis at 256 ug/ml after 24 hrs

Structure (SMILES)	IC50 (Candida parapsilosis [1]) [µg/mL]	IC90 (Candida parapsilosis [1]) [µg/mL]	Activity (Candida parapsilosis [2])	IC50 (Candida parapsilosis [3]) [µg/mL]	IC90 (Candida parapsilosis [3]) [µg/mL]	Activity (Candida parapsilosis [4])	Activity (Candida parapsilosis [5])
C[C@@H]1[C@H](O)[C@@H](C)/C=C/C=C/C=C/C=C/C=C/C=C/C=C/[C@H](O[C@@H]2O[C@H](C)[C@@H](O)[C@H](N)[C@@H]2O)C[C@@H]2O[C@](O)(C[C@@H](O)C[C@@H](O)[C@H](O)CC[C@@H](O)C[C@@H](O)CC(=O)O[C@H]1C)C[C@H](O)[C@H]2C(=O)O [AMPHOTERICIN B]	0.16 (≈ 0.173 µM)	0.34 (≈ 0.368 µM)	inactive	0.18 (≈ 0.195 µM)	0.68 (≈ 0.736 µM)		
CC[C@H](C)C[C@H](C)CCCCCCCCC(=O)N[C@H]1C[C@@H](O)[C@@H](NCCN)NC(=O)[C@@H]2[C@@H](O)CCN2C(=O)[C@H]([C@H](O)CCN)NC(=O)[C@H]([C@H](O)[C@@H](O)c2ccc(O)cc2)NC(=O)[C@@H]2C[C@@H](O)CN2C(=O)[C@H]([C@@H](C)O)NC1=O [CASPOFUNGIN]	0.79 (≈ 0.723 µM)	1.36 (≈ 1.24 µM)		1.17 (≈ 1.07 µM)	2.33 (≈ 2.13 µM)	inactive	Active
